Data taken from ChEMBL document CHEMBL1140577, “Anticancer and anti-inflammatory activities of 1,8-naphthyridine-3-carboxamide derivatives” (Bioorg Med Chem Lett, 2007).
Activity calls are given as the source filed them. The rule behind the calls is not given here.

Legend:
[1] = Cytotoxicity against human MIA PaCa cells after 72 hrs by MTT assay; type: functional, cell-based
Summary of the method: (§1)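 5000–10,000 cells seeded per well and exposed for 72 h in a CO₂ incubator to five concentrations, the highest 10 µM (top soluble). MTT (125 µg) added for 3 h, then lysed with 10% SDS–0.01 N HCl for 1 h. Absorbance read at 540 nm. % cytotoxicity = (1 − (treated−blank)/control)×100.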

KB = experiment: Cytotoxicity against human KB cells after 72 hrs by MTT assay; type: functional, cell-based; summary of the method: as §1
SW-620 = experiment: Cytotoxicity against human SW620 cells after 72 hrs by MTT assay; type: functional, cell-based; conditions: SW-620, 72 h; summary of the method: as §1
PA-1 = experiment: Cytotoxicity against human PA1 cells after 72 hrs by MTT assay; type: functional, cell-based; conditions: PA-1, 72 h; summary of the method: as §1
A549 = experiment: Cytotoxicity against human A549 cells after 72 hrs by MTT assay; type: functional, cell-based; conditions: A549, 72 h; summary of the method: as §1
NIH3T3 (Mus musculus) = experiment: Cytotoxicity against mouse NIH3T3 cells after 72 hrs by MTT assay; conditions: NIH3T3, 72 h
HBL-100 = experiment: Cytotoxicity against human HBL100 cells after 72 hrs by MTT assay; type: functional, cell-based; conditions: HBL-100, 72 h; summary of the method: as §1
DU-145 = experiment: Cytotoxicity against human DU145 cells after 72 hrs by MTT assay; type: functional, cell-based; conditions: DU-145, 72 h; summary of the method: as §1
K562 = experiment: Cytotoxicity against human K562 cells after 72 hrs by MTT assay; type: functional, cell-based; conditions: K562, 72 h; summary of the method: as §1
Dendritic cell [2] = experiment: Myeloprotective activity assessed as stimulation of MIP1 secretion in mouse dendritic cells after 24 hrs by ELISA relative to basal level; type: functional, cell-based
Summary of the method: (§2)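 Murine bone-marrow-derived dendritic cells, not LPS-stimulated, incubated with compounds at 0.1 and 1 µg/ml for 24 h. MIP-1α, CCL22 and TNF-α in culture supernatants measured by ELISA. % change = (B−A)/A×100 against untreated DCs.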

Dendritic cell [3] = experiment: Myeloprotective activity assessed as inhibition of TNFalpha secretion in mouse dendritic cells after 24 hrs by ELISA relative to basal level; type: functional, cell-based; summary of the method: as §2
Dendritic cell [4] = experiment: Myeloprotective activity assessed as inhibition of CCL22 secretion in mouse dendritic cells after 24 hrs by ELISA; type: functional, cell-based; summary of the method: as §2
[5] = Antiinflammatory activity assessed as inhibition of TNFalpha secretion in LPS-induced C57BL/6 mouse dendritic cells at 1 ug/mL after 24 hrs by ELISA; type: functional; conditions: C57BL/6, Dendritic cell
Summary of the method: (§3)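 DCs grown from femoral bone marrow of 8–12-week-old C57BL/6 mice in RPMI-1640 with 10% FBS and rmGM-CSF (20 ng/ml), 37 °C, 5% CO₂. Immature DCs stimulated with LPS (100 ng/ml) and exposed to compounds (0.001–10 µg/ml range) for 24 h. Cytokine in supernatant quantified by ELISA. % change = (B−A)/A×100, where A is LPS-stimulated DCs without compound.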

Dendritic cell [6] = experiment: Antiinflammatory activity assessed as inhibition of IP-10 secretion in LPS-induced C57BL/6 mouse dendritic cells after 24 hrs by ELISA; type: functional, cell-based; summary of the method: as §3
[7] = Antiinflammatory activity assessed as inhibition of IL1-beta secretion in LPS-induced C57BL/6 mouse dendritic cells after 24 hrs by ELISA; type: functional, Dendritic cell; summary of the method: as §3

With `C#CCn1cc(C(=O)NCCCOC(=O)[C@H]2CCCN2C(=O)OC(C)(C)C)c(=O)c2ccc(C)nc21` the IC50 [1] was > 10 µM, the IC50 (KB) was 3.7 µM and the IC50 (SW-620) was > 10 µM. For the same compound, the IC50 (PA-1) was > 10 µM, the IC50 (A549) was > 10 µM and the IC50 (NIH3T3 (Mus musculus)) was > 10 µM. For the same compound, the IC50 (HBL-100) was > 10 µM, the IC50 (DU-145) was > 10 µM and the IC50 (K562) was > 10 µM.
For `C#CCn1cc(C(=O)NCCCOC(=O)[C@H](C)NC(=O)OC(C)(C)C)c(=O)c2ccc(Cl)nc21`, the IC50 [1] was > 10 µM, the IC50 (KB) was > 10 µM and the IC50 (SW-620) was > 10 µM. For the same compound, the IC50 (PA-1) was > 10 µM, the IC50 (A549) was > 10 µM and the IC50 (NIH3T3 (Mus musculus)) was 9.2 µM. The IC50 (HBL-100) was 5.4 µM, the IC50 (DU-145) was > 10 µM and the Activity (Dendritic cell [2]) was “Active”. For the same compound, the Activity (Dendritic cell [3]) was “Active”, the IC50 (K562) was > 10 µM and the Activity (Dendritic cell [4]) was “Active”.
For `C#CCn1cc(C(=O)NCCCOC(=O)CNC(=O)OC(C)(C)C)c(=O)c2ccc(Cl)nc21`, the Activity (Dendritic cell [2]) was “Active”, the Activity (Dendritic cell [3]) was “Active” and the inhibition at 1 µg/mL [5] was > 50%. For the same compound, the Activity (Dendritic cell [6]) was “Active” and the Activity (Dendritic cell [4]) was “Active”.
With `C#CCn1cc(C(=O)NCCCOC(=O)[C@H]2OC(C)(C)N(C(=O)OC(C)(C)C)[C@@H]2c2ccccc2)c(=O)c2cccnc21` the Inhibition [7] was >50%.
For `C#CCn1cc(C(=O)N[C@@H](C)CCOC(=O)[C@H]2CCCN2C(=O)OC(C)(C)C)c(=O)c2ccc(Cl)nc21`, the IC50 [1] was > 10 µM, the IC50 (KB) was 6.6 µM and the IC50 (SW-620) was 3.3 µM. The IC50 (PA-1) was 5.2 µM, the IC50 (A549) was > 10 µM and the IC50 (NIH3T3 (Mus musculus)) was > 10 µM. For the same compound, the IC50 (HBL-100) was 8.4 µM, the IC50 (DU-145) was > 10 µM and the IC50 (K562) was > 10 µM.
With `C#CCn1cc(C(=O)NCCCOC(=O)CNC(=O)OC(C)(C)C)c(=O)c2cccnc21` the IC50 [1] was > 10 µM, the IC50 (KB) was 7 µM and the IC50 (SW-620) was > 10 µM. For the same compound, the IC50 (PA-1) was 9 µM, the IC50 (A549) was > 10 µM and the IC50 (NIH3T3 (Mus musculus)) was > 10 µM. The IC50 (HBL-100) was > 10 µM, the IC50 (DU-145) was > 10 µM and the IC50 (K562) was > 10 µM.
With `C#CCn1cc(C(=O)N[C@@H](C)CCOC(=O)[C@H](C)NC(=O)OC(C)(C)C)c(=O)c2ccc(Cl)nc21` the IC50 [1] was > 10 µM, the IC50 (KB) was 8.3 µM and the IC50 (SW-620) was > 10 µM. For the same compound, the IC50 (PA-1) was 4.9 µM, the IC50 (A549) was > 10 µM and the IC50 (NIH3T3 (Mus musculus)) was > 10 µM. The IC50 (HBL-100) was > 10 µM, the IC50 (DU-145) was > 10 µM and the IC50 (K562) was > 10 µM.
With `C#CCn1cc(C(=O)NCCCOC(=O)[C@H]2CCCN2C(=O)OC(C)(C)C)c(=O)c2ccc(Cl)nc21` the IC50 [1] was 7.6 µM, the IC50 (KB) was > 10 µM and the IC50 (SW-620) was > 10 µM. For the same compound, the IC50 (PA-1) was > 10 µM, the IC50 (A549) was > 10 µM and the IC50 (NIH3T3 (Mus musculus)) was 8.4 µM. For the same compound, the IC50 (HBL-100) was 3.7 µM, the IC50 (DU-145) was > 10 µM and the Activity (Dendritic cell [2]) was “Active”. For the same compound, the Activity (Dendritic cell [3]) was “Active”, the inhibition at 1 µg/mL [5] was > 50% and the IC50 (K562) was > 10 µM. The Activity (Dendritic cell [6]) was “Active” and the Activity (Dendritic cell [4]) was “Active”.
For `C#CCn1cc(C(=O)NCCCOC(=O)[C@@H](O)[C@@H](N)c2ccccc2)c(=O)c2ccc(Cl)nc21`, the Inhibition [7] was >50%.
With `C#CCn1cc(C(=O)NCCCOC(=O)[C@@H](O)[C@@H](NC(=O)OC(C)(C)C)c2ccccc2)c(=O)c2ccc(Cl)nc21` the IC50 [1] was > 10 µM, the IC50 (KB) was > 10 µM and the IC50 (SW-620) was 3 µM. For the same compound, the IC50 (PA-1) was > 10 µM, the IC50 (A549) was > 10 µM and the IC50 (NIH3T3 (Mus musculus)) was 7.84 µM. The IC50 (HBL-100) was > 10 µM, the IC50 (DU-145) was > 10 µM and the inhibition at 1 µg/mL [5] was > 50%. The IC50 (K562) was > 10 µM and the Activity (Dendritic cell [6]) was “Active”.
In the case of `C#CCn1cc(C(=O)NCCCOC(=O)[C@H]2OC(C)(C)N(C(=O)OC(C)(C)C)[C@@H]2c2ccccc2)c(=O)c2ccc(Cl)nc21`, the IC50 [1] is reported as > 10 µM, the IC50 (KB) is reported as > 10 µM and the IC50 (SW-620) is reported as 3.96 µM. The IC50 (PA-1) was 6 µM, the IC50 (A549) was > 10 µM and the IC50 (NIH3T3 (Mus musculus)) was > 10 µM. For the same compound, the IC50 (HBL-100) was 1.37 µM, the IC50 (DU-145) was > 10 µM and the inhibition at 1 µg/mL [5] was > 50%. For the same compound, the IC50 (K562) was > 10 µM and the Inhibition [7] was >50%.
